The results in this text go back to ChEMBL document CHEMBL1152617, “Synthesis of 2- and 17-substituted estrone analogs and their antiproliferative structure-activity relationships compared to 2-methoxyestradiol” (Bioorg Med Chem, 2009).

A short description of series [1]: Antiproliferative activity against human U87MG cells by Brdu incorporation assay. Type of series: functional, cell-based, U-87MG ATCC. The following applies: U-87 MG. The procedure, abridged: (§1)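 Cells were grown in DMEM with 10% FBS, 2 mM L-glutamine and penicillin/streptomycin. They were seeded at 2000 cells/well, attached overnight, then exposed to increasing compound concentrations for 48 h. DNA synthesis was read by a colorimetric BrdU ELISA. Each condition was run in triplicate, with at least two experiments, reported as the mean ± SD of independent experiments.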

The next series has as its system PC-3. Description: Antiproliferative activity against human PC3 cells by Brdu incorporation assay. Type of series: functional, cell-based. The method, boiled down:
as §1

Series [2] has as its system MDA-MB-231 (Homo sapiens). Description: Antiproliferative activity against human MDA-MB-231 cells by Brdu incorporation assay.
A further series concerns HUVEC. Briefly: Antiangiogenic activity against HUVECs by Brdu incorporation assay. Type of series: functional, cell-based. To be noted: Homo sapiens. The procedure, abridged: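 After overnight attachment they were washed with PBS and held 24 h without growth factor (EBM, 2% FBS). They were then given increasing drug concentrations in EBM with 2% FBS plus 10 ng/mL bFGF for 48 h at 37 °C. Proliferation was read by BrdU ELISA.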

Series [3] can be described thus: Metabolic stability in human liver microsomes assessed as compound remaining at 5 uM after 30 mins by LCMS analysis relative to 0 mins. The class given is ADME, Microsome. To be noted: read-out: Stability. The procedure, abridged: (§2)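 Human liver microsomes were incubated in 50 mM tris pH 7.5 with 10 mM MgCl2, 2 mM UDPGA, 25 µg alamethicin/mg microsomal protein and 5 µM compound. Aliquots at 0, 15, 30 and 60 min were quenched in acetonitrile with internal standard. Samples were analysed by C18 LCMS in negative ion mode as % remaining versus 0 min. Controls were BSA without microsomes, and incubations lacking UDPGA.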

Series [4] can be described thus: Metabolic stability in human liver microsomes assessed as compound remaining at 5 uM after 60 mins by LCMS analysis relative to 0 mins. Type of series: ADME, Microsome. The following applies: read-out: Stability. The procedure, abridged:
as §2
Background: Liver microsomes are vesicles of endoplasmic reticulum, rich in cytochrome P450 enzymes.

The next series relates to MCF7. Briefly: Estrogenic activity in human MCF7 cells assessed as stimulation of cell proliferation relative to 2-methoxyestradiol. The class given is functional. The method, boiled down: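 MCF-7 were kept in DMEM/F12 with 10% FBS, seeded at 20–30,000 cells/well, adhered overnight and counted. After a PBS wash they were starved 3 days in phenol red-free IMEM with 2% charcoal-dextran-stripped FBS. Increasing concentrations were given, with medium renewed every 2–3 days. Cells were Coulter-counted after 8 or 10 days, in triplicate, and expressed as stimulation index relative to 2ME2 (1.00).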

Series [5] can be described thus: Metabolic stability in human liver microsomes assessed as compound remaining at 5 uM after 15 mins by LCMS analysis relative to 0 mins. Type of series: ADME, Microsome. The following applies: read-out: Stability. The procedure, abridged: as §2

In general, IC50 refers to the point on the concentration scale where inhibition reaches its midpoint. On to `COc1cc2c(cc1O)CC[C@@H]1[C@@H]2CC[C@]2(C)C(C(N)=O)CC[C@@H]12` (stereo not given in full), for which the IC50 in series [1] was determined as 11.2 µM; with PC-3 it was 21.5 µM; in series [2], 2.51 µM; in the series on HUVEC it was 4.55 µM.

As for `C[C@@]12CCC[C@H]1[C@@H]1CCc3cc(O)c(NC=O)cc3[C@H]1CC2`, the remaining at 0.5 h, 5 µM in series [3] worked out at 86%. The IC50 in series [1] amounted to 42.9 µM; in the series with PC-3, 26 µM; in series [2], 24.6 µM; in the series with HUVEC it was 6.8 µM. The remaining at 1 h, 5 µM in series [4] stood at 68%. In addition, in the series with MCF7, the “fold change (FC)” value stood at 1.71. Besides, the remaining at 0.25 h, 5 µM in series [5] stood at 101%.

Regarding `COc1cc2c(cc1O)CC[C@@H]1[C@@H]2CC[C@]2(C)[C@@H](C)CC[C@@H]12`, the remaining at 0.5 h, 5 µM in series [3] is 57%. Further, the IC50 came to 9.39 µM in series [1], 6.46 µM in the series on PC-3, 3.33 µM in series [2] and 2.4 µM in the series with HUVEC. The remaining at 1 h, 5 µM in series [4] was determined as 47%. In addition, the “fold change (FC)” value in the series on MCF7 was 0.89. The remaining at 0.25 h, 5 µM in series [5] is 67%.

On to `C=C1CC[C@H]2[C@@H]3CCc4cc(O)c(OC)cc4[C@H]3CC[C@]12C`, for which the remaining at 0.5 h, 5 µM in series [3] was 67%. For the same compound, the remaining at 1 h, 5 µM in series [4] was found to be 5.8%. In addition, the IC50 in series [2] came out at 0.24 µM; with HUVEC, 0.19 µM. For the same compound, the “fold change (FC)” value in the series on MCF7 is given as 0.89. Besides, the remaining at 0.25 h, 5 µM in series [5] is 76%.

As to `COc1cc2c(cc1O)CC[C@@H]1[C@@H]2CC[C@]2(C)CCC[C@@H]12`, the remaining at 0.5 h, 5 µM in series [3] was determined as 101%. The IC50 in series [1] was 7.59 µM; in the series with PC-3 it was 8.49 µM; in series [2], 2.2 µM; with HUVEC, 1.32 µM. The remaining at 1 h, 5 µM in series [4] came to 117%. Besides, the “fold change (FC)” value in the series on MCF7 worked out at 0.24. For the same compound, the remaining at 0.25 h, 5 µM in series [5] is 94%.

In the case of `C[C@@]12CCC[C@H]1[C@@H]1CCc3cc(O)c(N)cc3[C@H]1CC2`, the half-inhibitory concentration (IC50) in series [1] was above 100 µM; in the series on PC-3, above 80 µM; in series [2], above 100 µM; in the series with HUVEC, 60.1 µM. The “fold change (FC)” value in the series on MCF7 came to 1.49.

As for `COc1cc2c(cc1O)CC[C@@H]1[C@@H]2CC[C@]2(C)[C@@H](NC(C)C)CC[C@@H]12`, the IC50 was found to be 49.2 µM in series [1], 23.4 µM in the series on PC-3, 17.8 µM in series [2] and 18.8 µM in the series with HUVEC. Also, the “fold change (FC)” value in the series on MCF7 turned out to be 0.11.

As for `CNc1cc2c(cc1O)CC[C@@H]1[C@@H]2CC[C@]2(C)CCC[C@@H]12`, the half-maximal inhibitory concentration (IC50) in series [1] stood at 22.3 µM; with PC-3 it was 22.8 µM; in series [2], 26.8 µM; in the series on HUVEC, 4.11 µM. Moreover, the “fold change (FC)” value in the series with MCF7 is reported as 1.22.

With `COc1cc2c(cc1O)CC[C@@H]1[C@@H]2CC[C@]2(C)/C(=N/O)CC[C@@H]12`, the half-maximal inhibitory concentration (IC50) in series [1] was determined as 9.4 µM; in the series on PC-3 it was 8.11 µM; in series [2], 8.68 µM; in the series on HUVEC, 4.27 µM. In addition, the “fold change (FC)” value in the series with MCF7 is 1.22.

For `COc1cc2c(cc1O)CC[C@@H]1[C@@H]2CC[C@]2(C)/C(=N/NS(=O)(=O)c3ccc(C)cc3)CC[C@@H]12`, the IC50 in series [1] was determined as 27.3 µM; with PC-3, 27.2 µM; in series [2] it was 72.5 µM; in the series with HUVEC, 7.95 µM. Besides, the “fold change (FC)” value with MCF7 is 0.43.

In the case of `CCCC[C@H]1CC[C@H]2[C@@H]3CCc4cc(O)c(OC)cc4[C@H]3CC[C@]12C`, the IC50 in series [1] worked out at 21.1 µM; in the series with PC-3, 28.8 µM; in series [2], 33.5 µM; in the series on HUVEC, 12.6 µM. In addition, the “fold change (FC)” value in the series with MCF7 was determined as 0.59.

Turning to `COc1cc2c(cc1O)CC[C@@H]1[C@@H]2CC[C@]2(C)C=CC[C@@H]12`, the IC50 in series [1] stood at 0.88 µM; in the series with PC-3 it was 0.62 µM; in series [2], 0.73 µM; with HUVEC it was 0.71 µM. In the series on MCF7, the “fold change (FC)” value came to 0.3.

For `CN(C)c1cc2c(cc1O)CC[C@@H]1[C@@H]2CC[C@]2(C)CCC[C@@H]12.Cl`, the IC50 is 34.2 µM in series [1], 26 µM with PC-3, 39.3 µM in series [2] and 7.43 µM with HUVEC. Besides, in the series with MCF7, the “fold change (FC)” value stood at 2.17.

Consider `COc1cc2c(cc1O)CC[C@@H]1[C@@H]2CC[C@]2(C)[C@@H](N)CC[C@@H]12`, for which the remaining at 0.5 h, 5 µM in series [3] is 30%. In addition, the IC50 in series [1] came out at 19 µM; in the series with PC-3, 13.8 µM; in series [2] it was 9.77 µM; in the series on HUVEC it was 13.4 µM. Besides, in series [4], the remaining at 1 h, 5 µM was 9%. In the series with MCF7, the “fold change (FC)” value amounted to 0.19. Besides, the remaining at 0.25 h, 5 µM in series [5] turned out to be 32%.

Turning to `CC=C1CC[C@H]2[C@@H]3CCc4cc(O)c(OC)cc4[C@H]3CC[C@]12C`, the remaining at 0.5 h, 5 µM in series [3] turned out to be 75%. Besides, the remaining at 1 h, 5 µM in series [4] turned out to be 0.8%. Besides, the IC50 came out at 0.58 µM in series [2] and 0.26 µM with HUVEC. The “fold change (FC)” value in the series with MCF7 is given as 0.89. Also, the remaining at 0.25 h, 5 µM in series [5] was found to be 75%.

Consider `CC[C@H]1CC[C@H]2[C@@H]3CCc4cc(O)c(OC)cc4[C@H]3CC[C@]12C`, for which, in series [3], the remaining at 0.5 h, 5 µM worked out at 76%. Besides, the IC50 in series [1] came to 12.8 µM; in the series on PC-3 it was 8.7 µM; in series [2], 48.1 µM; in the series on HUVEC it was 3.63 µM. For the same compound, the remaining at 1 h, 5 µM in series [4] was 72%. Also, in the series with MCF7, the “fold change (FC)” value was determined as 0.49. In addition, in series [5], the remaining at 0.25 h, 5 µM amounted to 91%.

As to `CCC=C1CC[C@H]2[C@@H]3CCc4cc(O)c(OC)cc4[C@H]3CC[C@]12C`, the IC50 in series [2] worked out at 7.89 µM; in the series on HUVEC it was 3.23 µM. Moreover, the “fold change (FC)” value in the series on MCF7 is 0.47.

In the case of `C[C@@]12CCC[C@H]1[C@@H]1CCc3cc(O)ccc3[C@H]1CC2`, the IC50 is 22.1 µM in series [1], 22 µM with PC-3, 41.3 µM in series [2] and 8.22 µM in the series on HUVEC. For the same compound, the “fold change (FC)” value in the series on MCF7 amounted to 1.91.

For the compound `CCC[C@H]1CC[C@H]2[C@@H]3CCc4cc(O)c(OC)cc4[C@H]3CC[C@]12C`, the 50% inhibitory concentration (IC50) in series [1] came out at 87.9 µM; in the series with PC-3, 85.4 µM; in series [2], 95.3 µM; with HUVEC, 40.8 µM. The “fold change (FC)” value with MCF7 is listed as 0.69.

`COc1cc2c(cc1O)CC[C@@H]1[C@@H]2CC[C@]2(C)[C@@H](O)CC[C@@H]12` [2-METHOXYESTRADIOL]: the remaining at 0.5 h, 5 µM in series [3] was found to be 29%. Besides, the IC50 was determined as 8.54 µM in series [1], 2.65 µM with PC-3 and 1 µM in series [2]. In series [4], the remaining at 1 h, 5 µM came out at 9.4%. Further, the remaining at 0.25 h, 5 µM in series [5] stood at 58%.

Take `C[C@@]12CCC[C@H]1[C@@H]1CCc3cc(O)c(N=[N+]=[N-])cc3[C@H]1CC2`: the half-maximal inhibitory concentration (IC50) is 7.12 µM in series [2] and 2.83 µM in the series with HUVEC. Also, the “fold change (FC)” value in the series on MCF7 is 2.04.

For the compound `CCCC=C1CC[C@H]2[C@@H]3CCc4cc(O)c(OC)cc4[C@H]3CC[C@]12C`, the half-maximal inhibitory concentration (IC50) was 14 µM in series [2] and 3.47 µM in the series with HUVEC. Besides, in the series with MCF7, the “fold change (FC)” value was found to be 0.51.

`COc1cc2c(cc1O)CC[C@@H]1[C@@H]2CC[C@]2(C)C(C(=O)O)CC[C@@H]12` (stereo not given in full): the IC50 in series [1] was above 100 µM; in the series on PC-3, above 100 µM; in series [2] it was above 100 µM; with HUVEC it was 35.9 µM.
